# Columns and labels:
# Assay type in all cases: ADME
# [1] = target: T1, UDP-glucuronosyltransferase 2B7 (Homo sapiens, UniProt P16662); test: Drug metabolism assessed as recombinant human C-terminal His-tagged UGT2B7-mediated 13-epiestradiol-17-glucuronide formation at 200 uM after 15 to 60 mins by HPLC analysis in presence of UDPGA; details: recombinant enzyme
# T1 sequence (P16662 whole entry): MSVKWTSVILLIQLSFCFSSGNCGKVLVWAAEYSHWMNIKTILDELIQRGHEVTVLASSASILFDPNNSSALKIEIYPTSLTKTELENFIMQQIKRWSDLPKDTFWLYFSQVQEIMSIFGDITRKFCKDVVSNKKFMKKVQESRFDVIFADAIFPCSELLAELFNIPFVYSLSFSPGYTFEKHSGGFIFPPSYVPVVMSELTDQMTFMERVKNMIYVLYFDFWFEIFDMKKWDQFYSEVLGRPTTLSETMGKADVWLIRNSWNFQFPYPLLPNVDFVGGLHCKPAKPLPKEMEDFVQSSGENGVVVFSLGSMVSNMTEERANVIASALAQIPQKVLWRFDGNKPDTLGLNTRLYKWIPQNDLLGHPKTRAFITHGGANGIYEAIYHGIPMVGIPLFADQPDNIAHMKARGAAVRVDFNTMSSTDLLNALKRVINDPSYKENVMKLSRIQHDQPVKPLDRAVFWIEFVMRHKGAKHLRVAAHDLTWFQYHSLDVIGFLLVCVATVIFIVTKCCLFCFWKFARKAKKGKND
# Method in brief: (§1)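 Screening at a single substrate concentration of 200 μM, in triplicate. The reaction used 5 or 50 µg of UGT-enriched insect cell membranes in 50 mM phosphate pH 7.4 with 10 mM MgCl₂ and 5 mM UDPGA, 10% final DMSO. Incubation was 15–60 min at 37°C. Perchloric acid stopped the reaction and supernatants were analysed by HPLC. Controls lacked UDPGA. Rates were normalized to relative UGT expression level.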
# [2] = target: T2, UDP-glucuronosyltransferase 2B4 (Homo sapiens, UniProt P06133); test: Drug metabolism assessed as recombinant human C-terminal His-tagged UGT2B4-mediated 13-epiestradiol-17-glucuronide formation at 200 uM after 15 to 60 mins by HPLC analysis in presence of UDPGA; details: recombinant enzyme; method in brief: as §1
# T2 sequence (P06133 whole entry): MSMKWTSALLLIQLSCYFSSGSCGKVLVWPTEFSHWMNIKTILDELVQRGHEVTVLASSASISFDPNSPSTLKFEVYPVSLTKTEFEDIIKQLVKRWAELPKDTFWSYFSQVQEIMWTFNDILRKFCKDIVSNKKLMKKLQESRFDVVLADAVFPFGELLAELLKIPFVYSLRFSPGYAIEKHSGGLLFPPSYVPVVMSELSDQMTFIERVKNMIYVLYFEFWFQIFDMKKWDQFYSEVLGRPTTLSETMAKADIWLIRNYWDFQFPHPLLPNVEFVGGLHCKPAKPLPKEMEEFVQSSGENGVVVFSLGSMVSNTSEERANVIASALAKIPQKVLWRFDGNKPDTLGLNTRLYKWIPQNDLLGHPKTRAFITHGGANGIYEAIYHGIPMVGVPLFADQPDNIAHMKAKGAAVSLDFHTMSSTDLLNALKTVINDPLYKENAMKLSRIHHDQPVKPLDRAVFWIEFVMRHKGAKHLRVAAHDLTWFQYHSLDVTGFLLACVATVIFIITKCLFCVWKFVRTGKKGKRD
# [3] = target: T3, UDP-glucuronosyltransferase 1A10 (Homo sapiens, UniProt Q9HAW8); test: Drug metabolism assessed as human UGT1A10-mediated 13-epiestradiol-3-glucuronide formation at 200 uM after 15 to 60 mins by HPLC analysis in presence of UDPGA; details: recombinant enzyme; method in brief: as §1
# T3 sequence (Q9HAW8 whole entry): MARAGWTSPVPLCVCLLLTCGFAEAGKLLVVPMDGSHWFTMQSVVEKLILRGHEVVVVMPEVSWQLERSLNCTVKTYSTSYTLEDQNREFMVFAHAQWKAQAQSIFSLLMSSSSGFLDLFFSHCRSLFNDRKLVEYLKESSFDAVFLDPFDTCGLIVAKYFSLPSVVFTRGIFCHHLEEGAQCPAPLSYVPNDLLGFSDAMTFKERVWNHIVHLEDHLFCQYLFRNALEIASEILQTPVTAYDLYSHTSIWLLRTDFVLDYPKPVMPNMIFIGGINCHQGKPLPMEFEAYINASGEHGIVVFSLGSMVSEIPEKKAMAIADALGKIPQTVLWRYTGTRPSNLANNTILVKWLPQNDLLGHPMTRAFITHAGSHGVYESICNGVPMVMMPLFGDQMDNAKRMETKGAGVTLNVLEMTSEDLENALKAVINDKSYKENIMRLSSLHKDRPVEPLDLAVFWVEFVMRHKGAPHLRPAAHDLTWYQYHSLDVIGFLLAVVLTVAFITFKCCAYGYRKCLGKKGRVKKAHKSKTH
# [4] = Drug metabolism in human intestine microsomes assessed as 16-epiestriol-17-glucuronide formation after 15 to 60 mins by Michaelis-Menten equation analysis in presence of UDPGA
# Method in brief: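 Pooled human intestine microsomes (6 donors), 0.5 or 10 µg, with alamethicin at 5% of total protein. Incubated with 50 mM phosphate pH 7.4, 10 mM MgCl₂, 5 mM UDPGA and 10% DMSO for 15–60 min at 37°C. Each glucuronide regioisomer quantified by HPLC, in triplicate, with substrate consumption at or below 10%.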
# [5] = target: T4, UDP-glucuronosyltransferase 2B17 (Homo sapiens, UniProt O75795); test: Drug metabolism assessed as recombinant human C-terminal His-tagged UGT2B17-mediated estradiol-17-glucuronide formation at 200 uM after 15 to 60 mins by HPLC analysis in presence of UDPGA; details: recombinant enzyme; method in brief: as §1
# T4 sequence (O75795 whole entry): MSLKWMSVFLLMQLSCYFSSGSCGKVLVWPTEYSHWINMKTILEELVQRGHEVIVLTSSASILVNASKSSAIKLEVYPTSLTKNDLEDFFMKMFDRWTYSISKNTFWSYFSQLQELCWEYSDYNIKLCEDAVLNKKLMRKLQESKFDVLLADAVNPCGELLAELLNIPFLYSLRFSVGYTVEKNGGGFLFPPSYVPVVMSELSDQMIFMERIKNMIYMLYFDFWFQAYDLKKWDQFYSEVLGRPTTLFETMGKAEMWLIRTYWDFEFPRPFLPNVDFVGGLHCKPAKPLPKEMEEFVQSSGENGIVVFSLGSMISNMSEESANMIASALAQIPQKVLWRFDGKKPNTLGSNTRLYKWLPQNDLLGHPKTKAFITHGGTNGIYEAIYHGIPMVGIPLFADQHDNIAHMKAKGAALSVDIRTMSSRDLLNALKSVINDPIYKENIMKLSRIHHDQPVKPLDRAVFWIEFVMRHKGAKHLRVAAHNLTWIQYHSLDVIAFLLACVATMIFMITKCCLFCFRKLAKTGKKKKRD
compound,measurement,setting,value
C[C@@]12CC[C@@H]3c4ccc(O)cc4CC[C@H]3[C@@H]1CC[C@@H]2O,Drug metabolism,[1],metabolite_detected
same,Drug metabolism,[2],metabolite_detected
same,Drug metabolism,[3],metabolite_detected
C[C@]12CC[C@@H]3c4ccc(O)cc4CC[C@H]3[C@@H]1C[C@H](O)[C@@H]2O [EPIESTRIOL],Km,[4],1170 µM
same,Vmax,[4],2324 pmol/min/mg
C[C@]12CC[C@@H]3c4ccc(O)cc4CC[C@H]3[C@@H]1CC[C@@H]2O [ESTRADIOL],Drug metabolism,[5],metabolite_detected

# Reference: ChEMBL document CHEMBL3525985, “Regiospecificity and stereospecificity of human UDP-glucuronosyltransferases in the glucuronidation of estriol, 16-epiestriol, 17-epiestriol, and 13-epiestradiol” (Drug Metab Dispos, 2013)
